# This is a sample that favours compounds with a hit; in the whole collection about 2.6% have one here.
# TNAP inh hiacc: TNAP (human) inhibition, high acceptor; P05186; 200,000 compounds, 0.03% hits; inhibition, % at 20 µM; purified TNAP, CDP-star luminescence, 1 M DEA; AID 1135;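 active = over 50% inhibition of tissue-nonspecific alkaline phosphatase at 20 µM in the single-dose screen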
# Arbovirus anti: antivirals against arbovirus infection; 200,000 compounds, 0.37% hits; AID 1251; inhibition, % at 10 µM; arbovirus infection cell-based antiviral screen; in the data active = inhibition above about 30%
# TNAP act hi DEA: increases human TNAP activity under high phosphate acceptor concentration; purified TNAP, CDP-star luminescence, 1 M DEA, 30 min; hits give high values; 0 = EDTA background, 1 = DMSO-only activity; activation factor at 20 µM; 200,000 tested, under 10 active;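 active = activation factor at least 2 at 20 µM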
#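 Dosing: 20 µM single point. System: human TNAP. Amount: TNAP 1/800 final. Incubation: 30 min, room temperature. Read-out: TNAP activation factor scaled between EDTA and DMSO control wells. Signal: luminescence from CDP-star hydrolysis. Medium: 1 M DEA, pH 9.8, Mg2+, Zn2+. Control set: EDTA negative control, DMSO positive control.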
# WT yeast gro inh: growth inhibition of WT yeast, mitochondrial fusion screen | inhibition, % at 10 µM | 190,000 compounds, 2.1% hits | mitochondrial fusion phenotypic screen, WT strain | AID 1362; in the data active = inhibition above about 58%; tested in S. cerevisiae
# TNAP inh noacc: inhibitors of human TNAP without phosphate acceptor. P05186. purified TNAP, CDP-star luminescence, 30 min. inhibition, % at 20 µM. 200,000 compounds, 0.26% hits;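 active = tissue-nonspecific alkaline phosphatase inhibition above about 50% at 20 µM in the single-dose screen, limit read from the data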
# A number is an active result; – = inactive.
SMILES,TNAP inh hiacc,Arbovirus anti,TNAP act hi DEA,WT yeast gro inh,TNAP inh noacc
Cc1oc(-c2ccccc2Cl)nc1CN1C(=O)CN=C(c2ccccc2)c2ccccc21,–,–,–,71,–
O=[N+]([O-])NC1=NCN(Cc2ccco2)CN1Cc1ccco1,–,–,–,–,–
Fc1c(F)c(F)c(N2CCNCC2)c(F)c1F,–,–,–,–,–
Clc1ccccc1CN1CCN(c2ccccc2Cl)CC1,–,–,–,70,–
O=C(N/N=C/C1C(=O)NC(=S)N(c2ccccc2)C1=O)c1cc(Br)c(O)c(Br)c1 (stereo not drawn),–,–,–,–,75
O=C1NC(=O)N(c2ccc3c(c2)OCO3)C(=O)/C1=C\c1ccc(N2CCCCC2)o1,–,–,–,–,–
O=c1[nH]c(O)c(/C=C2\C=NN=C2c2ccccc2)c(=O)[nH]1,–,–,–,–,51
